# Test results published in ChEMBL document CHEMBL1142527, “Tricyclic [1,2,4]triazine 1,4-dioxides as hypoxia selective cytotoxins” (J Med Chem, 2008).
# Tests used:
# HT-29 [1] = assay: Drug metabolism in human HT-29 cells assessed as amount of drug metabolized for one log of cell kill at their CT10 concentration for 1 hr; assay type: ADME, cell-based; conditions: ht-29, 1 h
# In short: (§1)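 Stirred single-cell suspensions of anoxic HT29 cells are exposed for 3 h at a drug concentration giving roughly one log kill by 1 h. Clonogenic survival is followed, and extracellular drug is monitored by HPLC. Concentration-time data are fitted for the apparent first-order metabolic rate constant k_met, scaled to MCL cell density. CT₁₀ and M₁₀ (drug metabolized at 10% survival) are interpolated from the fitted PK/PD model.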
# HT-29 [2] = assay: Metabolic stability in human HT-29 multicellular layer assessed as apparent first-order rate constant under anoxic condition; assay type: ADME, cell-based; in short: as §1
# HT-29 [3] = assay: Hypoxic cytotoxicity ratio, ratio of aerobic IC50 to anoxic IC50 for human HT-29 cells; assay type: functional
# HT-29 [4] = assay: Cytotoxicity against human HT-29 cells assessed as AUC-time curve providing 10% surviving fraction by clonogenic assay; assay type: functional
# HT-29 [5] = assay: Drug diffusion coefficient in human HT-29 multicellular layer under 95% oxygen by liquid scintillation counting; assay type: ADME, cell-based
# In short: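 Tissue diffusion coefficient D measured in HT29 multicellular layers held under 95% O₂ to suppress bioreductive metabolism. Reported as ×10⁻⁷ cm²s⁻¹.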
# SiHa [6] = assay: Hypoxic cytotoxicity ratio, ratio of aerobic IC50 to anoxic IC50 for human SiHa cells; assay type: functional
# [7] = Solubility at 22 degC in culture medium in presence of 5% fetal calf serum; assay type: physicochemical; conditions: culture medium with 5% fetal calf serum; read-out: solubility
# In short: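 Solubility of the HCl salts is determined in culture medium containing 5% fetal calf serum at 22 °C.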
# SiHa [8] = assay: Cytotoxicity against human SiHa cells after 4 hrs under strict hypoxic condition; assay type: functional, cell-based
# HT-29 [9] = assay: Cytotoxicity against human HT-29 cells after 4 hrs under strict hypoxic condition; assay type: functional, cell-based
Compound,Activity (HT-29 [1]),Activity (HT-29 [2]),Ratio IC50 (HT-29 [3]),Activity (HT-29 [4]),D (HT-29 [5]),Ratio IC50 (SiHa [6]),solubility [7],"IC50 (SiHa [8]; Homo sapiens, SiHa, 4 h)","IC50 (HT-29 [9]; Homo sapiens, HT-29, 4 h)",Activity (HT-29 [1]; 1 h),IC50 (SiHa [8]; siha),IC50 (HT-29 [9]; ht-29)
COc1ccc2c(c1)[n+]([O-])c(NCCN(C)C)n[n+]2[O-],1635 µM,0.54 min⁻¹,89,26.1 µM·h,2.3e-07 cm²/s,,,,,,,
CCc1n[n+]([O-])c2cc3c(cc2[n+]1[O-])CC(CCN1CCOCC1)C3 (stereo not given),984 µM,0.54 min⁻¹,36,15.8 µM·h,,84,> 51 mM,1.3 µM,3.6 µM,,,
CN(C)CCNc1n[n+]([O-])c2cc3c(cc2[n+]1[O-])CCO3,,3.15 min⁻¹,23,18.6 µM·h,4.3e-07 cm²/s,87,> 48 mM,,,6732 µM,0.3 µM,2.4 µM
CCc1n[n+]([O-])c2cc3c(cc2[n+]1[O-])CC(CCO)C3 (stereo not given),2641 µM,0.54 min⁻¹,102,41.3 µM·h,,86,2 mM,2.9 µM,7.7 µM,,,
[O-][n+]1nc(CCCN2CCOCC2)[n+]([O-])c2cc3c(cc21)CCO3,986 µM,0.31 min⁻¹,25,27.6 µM·h,,43,51 mM,5.1 µM,8.9 µM,,,
[O-][n+]1nc(CCCN2CCOCC2)[n+]([O-])c2cc3c(cc21)CC(CO)C3 (stereo not given),2533 µM,0.9 min⁻¹,121,24.4 µM·h,,206,48 mM,1.8 µM,2.4 µM,,,
CN(C)CCNc1n[n+]([O-])c2cc3c(cc2[n+]1[O-])CCC3,815 µM,0.44 min⁻¹,152,16 µM·h,5.9e-07 cm²/s,111,> 51 mM,0.7 µM,2.3 µM,,,
CCCN(CCC)CCNc1n[n+]([O-])c2cc3c(cc2[n+]1[O-])CCC3,3941 µM,1.07 min⁻¹,77,31.8 µM·h,1.92e-06 cm²/s,91,20 mM,0.7 µM,2.5 µM,,,
[O-][n+]1nc(NCCN2CCCCC2)[n+]([O-])c2cc3c(cc21)CCC3,2444 µM,1.25 min⁻¹,49,15.6 µM·h,1.19e-06 cm²/s,143,1.9 mM,1.3 µM,5.8 µM,,,
CN(C)CCNc1n[n+]([O-])c2c3c(ccc2[n+]1[O-])CCC3,2219 µM,0.74 min⁻¹,67,26.3 µM·h,8.4e-07 cm²/s,99,> 54 mM,1.6 µM,3 µM,,,
Nc1n[n+]([O-])c2ccccc2[n+]1[O-] [TIRAPAZAMINE],1698 µM,,,24.3 µM·h,4.04e-07 cm²/s,,,,,,,
